Activity calls are given as the source filed them. The calls are words filed in the database; no cut-off is given here.
What was measured:
[1] = molecular target: T1, DNA topoisomerase 1 (Homo sapiens) (UniProt P11387); assay: Induction of human recombinant topoisomerase 1-mediated cleavage of 32P-labeled linearized pRYG plasmid DNA at 25 uM after 30 mins by agarose gel electrophoresis
T1 sequence (whole entry): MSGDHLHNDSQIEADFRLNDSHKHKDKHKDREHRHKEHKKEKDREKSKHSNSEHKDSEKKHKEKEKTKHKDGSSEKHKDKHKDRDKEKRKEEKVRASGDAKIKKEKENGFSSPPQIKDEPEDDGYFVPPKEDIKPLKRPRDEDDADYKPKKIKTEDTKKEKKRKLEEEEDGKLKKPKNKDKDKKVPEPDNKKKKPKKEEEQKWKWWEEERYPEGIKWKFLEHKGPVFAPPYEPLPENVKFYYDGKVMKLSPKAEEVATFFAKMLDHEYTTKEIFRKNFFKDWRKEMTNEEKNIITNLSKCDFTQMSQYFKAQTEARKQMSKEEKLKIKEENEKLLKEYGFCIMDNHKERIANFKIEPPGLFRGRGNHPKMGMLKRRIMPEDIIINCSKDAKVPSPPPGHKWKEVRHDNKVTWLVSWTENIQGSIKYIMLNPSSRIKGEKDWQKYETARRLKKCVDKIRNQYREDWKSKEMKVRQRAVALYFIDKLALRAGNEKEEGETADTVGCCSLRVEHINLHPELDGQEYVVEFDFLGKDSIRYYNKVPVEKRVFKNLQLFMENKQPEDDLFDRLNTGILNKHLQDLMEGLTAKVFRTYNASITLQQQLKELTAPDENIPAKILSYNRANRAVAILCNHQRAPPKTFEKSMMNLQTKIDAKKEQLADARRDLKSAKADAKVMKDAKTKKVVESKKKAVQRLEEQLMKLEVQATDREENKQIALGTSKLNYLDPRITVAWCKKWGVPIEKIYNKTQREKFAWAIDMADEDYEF
Summary of the method: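 Recombinant human Top I was incubated with HindIII-linearised pRYG plasmid, 3'-end-labelled with [α-32P]dCTP by Klenow fill-in (about 100000 cpm per reaction). Reactions were stopped with SDS and proteinase K at 45 °C, alkali-denatured, run on a 1% agarose gel and autoradiographed.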

Mus musculus [2] = assay: Toxicity in athymic BALB/c nude mouse xenografted with human HT-29 cells assessed as morbidity at 150 mg/kg, ip for 10 days measured after 30 days; assay type: organism-based; design: dose 150 mg/kg, route intraperitoneal; settings: in vivo, 720 h
Summary of the method: (§1)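 Nude mouse HT-29 xenograft model as above: female athymic BALB/c, 18-22 g, n=6 per group. Dosing was i.p. daily in 400 μL for 10 consecutive days at 75 or 150 mg/kg, with saline controls. Body weight and tumour volume were recorded every 4 days, and the study ended on day 30. Weights were compared with controls by Student's t test.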

AGS = assay: Cytotoxicity against human AGS cells expressing wild type p53 after 48 hrs by SRB assay; assay type: functional, cell-based
Summary of the method: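 Cell lines came from CCRC, Taiwan. Cells were seeded at about 5 × 10^3 per well and left overnight. They were then given serum-free medium containing 0-10 μM compound (0.08-10 μM serial dilutions) for 48 h at 37 °C. Cells were fixed with TCA (10% final), stained with SRB (0.4% final), and the dye was dissolved in 10 mM Tris with A515 read. IC50 was taken from a fitted log concentration-response curve.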

[3] = molecular target: T1, DNA topoisomerase 1 (Homo sapiens); assay: Induction of human topoisomerase 1-mediated chromosomal DNA strand breaks in HT-29 cells at 10 uM after 1 hr by comet assay; assay type: cell-based
Summary of the method: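 HT-29 cells were seeded at 1 × 10^4 per well and attached overnight, then treated for 1 h. Untreated cells served as negative control. Cells in low-melting agarose on precoated slides were lysed at pH 10.5 for 30 min at 4 °C and unwound in 300 mM NaOH/1 mM EDTA (pH >13) for 30 min at 4 °C. Electrophoresis ran 10 min at 16 V, with SYBR Gold staining. Read-out was mean % tail DNA from ≥50 nuclei, duplicates in three independent experiments.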

Mus musculus [4] = assay: Toxicity in athymic BALB/c nude mouse xenografted with human HT-29 cells assessed as change in body weight at 150 mg/kg, ip for 10 days measured after 30 days; assay type: organism-based; design: dose 150 mg/kg, route intraperitoneal; settings: in vivo, 720 h; summary of the method: as §1
K562 = assay: Cytotoxicity against p53-deficient human K562 cells after 48 hrs by SRB assay; assay type: functional, cell-based; settings: K562, 48 h
HT-29 [5] = assay: Cytotoxicity against human HT-29 cells assessed as inhibition of anchorage-dependent colony formation at 5 uM after 14 days; assay type: functional, cell-based
Summary of the method: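 HT-29 cells were plated at 500 per well and allowed to attach for 24 h. They were then exposed continuously to compound or DMSO for 14 days, with medium replaced every 72 h. Colonies were fixed in 1% formaldehyde/PBS and stained with 0.1% crystal violet.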

HT-29 [6] = assay: Induction of apoptosis in human HT-29 cells assessed as apoptotic cells at 10 ug/mL after 24 hrs by annexin V/propidium iodide-based flow cytometry; assay type: functional
Summary of the method: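 SKOV-3 or HT-29 cells (1-5 × 10^6 cells/mL) were incubated with 0, 5 or 10 μg/mL compound for 24 h. They were then washed and stained with EGFP-Annexin V/PI and analysed immediately by flow cytometry. Annexin V+/PI− cells were scored as apoptotic; PI-permeant cells were scored as necrotic.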

- Activity [1]: Active
- Activity [3]: 48%
SMILES: CCn1cc(-c2nc3ccc([N+](=O)[O-])cc3o2)c(=O)c2cc(F)c(N3CCNC(C)C3)c(F)c21 (centres undefined)
- Activity (Mus musculus [2]): Non-toxic
- GI50 (AGS): 0.7 µM
- IC50 (AGS): 3.5 µM
- Activity (Mus musculus [4]): Non-toxic
- IC50 (K562): 4.6 µM
- Activity (HT-29 [5]): Active
- Activity (HT-29 [6]): 35.9%
